In ChEMBL document CHEMBL1165875, “Synthesis and evaluation of 9-benzylideneamino derivatives of homocamptothecin as potent inhibitors of DNA topoisomerase I” (Eur J Med Chem, 2010):
Active and inactive are the calls of the source. No cut-off for these calls is given here.

What was measured:
MDA-MB-435 = test: Cytotoxicity against human MDA-MB-435 cells after 3 days by MTT assay; format: functional, cell-based; conditions: MDA-MB-435, 72 h
In short: (§1)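 MTT read-out: formazan dissolved in DMSO, absorbance at 570 nm, compound-free wells as blanks. Survival expressed as percentage of untreated control wells.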

A549 = test: Cytotoxicity against human A549 cells after 3 days by MTT assay; format: functional, cell-based; conditions: A549, 72 h; in short: as §1
LoVo = test: Cytotoxicity against human LoVo cells after 3 days by MTT assay; format: functional, cell-based; conditions: 72 h; in short: as §1
[1] = target: T1, Topoisomerase I (Bos taurus) (UniProt Q2HPH0); test: Inhibition of calf thymus DNA topoisomerase 1-mediated pBR322 DNA cleavage
T1 sequence (whole entry): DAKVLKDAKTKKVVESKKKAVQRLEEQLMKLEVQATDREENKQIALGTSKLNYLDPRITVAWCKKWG
In short: (§2)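 Calf thymus Topo I with supercoiled pBR322 DNA in Topo I buffer with 0.1% BSA, 20 uL reactions. Reactions stopped with loading buffer (EDTA, glycerol, xylene cyanol FF, bromophenol blue). Products resolved on 0.8% agarose in TAE, 40 min at 120 V. Gel stained with ethidium bromide at room temperature and imaged under UV.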

[2] = target: T1, Topoisomerase I (Bos taurus); test: Inhibition of calf thymus DNA topoisomerase 1-mediated pBR322 DNA cleavage at 1 uM; in short: as §2

Row | SMILES | IC50 (MDA-MB-435) [µM] | IC50 (A549) [µM] | IC50 (LoVo) [µM] | Activity [1] | Activity [2]
1 | CC[C@]1(O)CC(=O)OCc2c1cc1n(c2=O)Cc2c-1nc1cccc(/N=C/c3cc(C)cc(C)c3)c1c2C | 1.18 | 5.58 | 5.96 | – | –
2 | CC[C@@]1(O)C(=O)OCc2c1cc1n(c2=O)Cc2cc3c(CN(C)C)c(O)ccc3nc2-1 [TOPOTECAN] | 0.079 | 1.09 | 1.21 | – | –
3 | CC[C@]1(O)CC(=O)OCc2c1cc1n(c2=O)Cc2c-1nc1cccc(/N=C/c3cccc(C)c3)c1c2C | 0.016 | 2.92 | 2.6 | – | –
4 | CC[C@]1(O)CC(=O)OCc2c1cc1n(c2=O)Cc2c-1nc1cccc(/N=C/c3ccc(Cl)cc3)c1c2C | 0.011 | 2.55 | 1.61 | – | –
5 | CC[C@]1(O)CC(=O)OCc2c1cc1n(c2=O)Cc2c-1nc1cccc(/N=C/c3ccc(C)cc3C)c1c2C | 0.72 | 2.39 | 8.62 | – | –
6 | CC[C@]1(O)CC(=O)OCc2c1cc1n(c2=O)Cc2c-1nc1cccc(NC(C)=O)c1c2C | 4.32 | 151 | 190 | – | –
7 | CC[C@]1(O)CC(=O)OCc2c1cc1n(c2=O)Cc2c-1nc1cccc(/N=C/c3ccccc3C)c1c2C | 0.0039 | 3.29 | 1.38 | Active | –
8 | CC[C@]1(O)CC(=O)OCc2c1cc1n(c2=O)Cc2c-1nc1cccc(/N=C/c3ccccc3OC)c1c2C | 0.0022 | 2.28 | 1.93 | Active | –
9 | CC[C@]1(O)CC(=O)OCc2c1cc1n(c2=O)Cc2c-1nc1cccc(/N=C/c3ccc(Br)cc3)c1c2C | 0.018 | 1.87 | 5.8 | – | –
10 | CC[C@]1(O)CC(=O)OCc2c1cc1n(c2=O)Cc2c-1nc1cccc(/N=C/c3ccc(Cl)cc3Cl)c1c2C | 0.36 | 3.6 | 4.19 | – | –
11 | CC[C@]1(O)CC(=O)OCc2c1cc1n(c2=O)Cc2c-1nc1cccc(N)c1c2C | 0.11 | 3.55 | 10.3 | Active | inactive
12 | CC[C@]1(O)CC(=O)OCc2c1cc1n(c2=O)Cc2c-1nc1cccc(/N=C/c3cccc([N+](=O)[O-])c3)c1c2C | 0.014 | 5.44 | 1.07 | – | –
13 | CC[C@]1(O)CC(=O)OCc2c1cc1n(c2=O)Cc2c-1nc1cccc(/N=C/c3ccc(N(C)C)cc3)c1c2C | 0.0098 | 3.01 | 3.39 | – | –
14 | CC[C@]1(O)CC(=O)OCc2c1cc1n(c2=O)Cc2c-1nc1cccc(/N=C/c3ccc(C(C)(C)C)cc3)c1c2C | 0.27 | 4.56 | 4.26 | – | –
15 | CC[C@]1(O)CC(=O)OCc2c1cc1n(c2=O)Cc2c-1nc1cccc(/N=C/c3ccc(C)cc3)c1c2C | 0.0091 | 2.84 | 0.91 | Active | –
